TRPC4 block: inhibitors of mouse TRPC4 channel, primary screen, Fluo4 calcium, HEK293 TRPC4beta/mu-opioid cells; B-score at 10 µM; DAMGO-evoked Fluo4 calcium flux; active compounds read low; AID 2247, 2010; hit rate 0.39% among 300,000;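 active = B-score over 3 SD under the library average, no early fluorescence shift, positive overall ratio signal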
Target sequence (Q9QUQ5 whole entry, looked up): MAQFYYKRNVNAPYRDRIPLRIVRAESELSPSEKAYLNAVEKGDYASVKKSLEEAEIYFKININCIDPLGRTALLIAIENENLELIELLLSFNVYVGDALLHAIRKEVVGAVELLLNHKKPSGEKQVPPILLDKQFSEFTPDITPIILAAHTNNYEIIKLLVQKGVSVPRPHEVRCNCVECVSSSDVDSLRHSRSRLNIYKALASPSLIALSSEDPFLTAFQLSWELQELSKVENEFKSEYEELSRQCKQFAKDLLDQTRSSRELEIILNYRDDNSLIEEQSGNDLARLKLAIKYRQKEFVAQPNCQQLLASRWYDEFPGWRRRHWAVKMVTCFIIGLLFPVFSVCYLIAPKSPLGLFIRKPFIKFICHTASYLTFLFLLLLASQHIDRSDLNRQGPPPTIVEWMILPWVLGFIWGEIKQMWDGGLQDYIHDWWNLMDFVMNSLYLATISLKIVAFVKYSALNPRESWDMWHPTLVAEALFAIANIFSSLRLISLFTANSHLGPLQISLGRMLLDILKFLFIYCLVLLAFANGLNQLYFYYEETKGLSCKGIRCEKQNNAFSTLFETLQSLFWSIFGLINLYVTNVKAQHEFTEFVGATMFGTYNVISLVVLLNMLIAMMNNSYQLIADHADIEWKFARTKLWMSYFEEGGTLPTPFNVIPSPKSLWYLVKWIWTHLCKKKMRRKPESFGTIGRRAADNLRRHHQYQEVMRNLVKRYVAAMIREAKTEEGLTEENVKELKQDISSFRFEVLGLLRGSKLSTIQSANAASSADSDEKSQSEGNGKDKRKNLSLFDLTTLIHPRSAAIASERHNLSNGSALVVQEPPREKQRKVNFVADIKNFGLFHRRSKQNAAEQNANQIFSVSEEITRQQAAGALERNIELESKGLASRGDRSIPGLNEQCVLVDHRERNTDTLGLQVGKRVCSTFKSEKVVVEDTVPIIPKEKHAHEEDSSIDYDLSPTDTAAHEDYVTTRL
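test system = HEK293 cells with stable TRPC4beta plus mu-opioid receptor expression | detection = Fluo4 Ca2+ flux fluorescence | read-out = integrated fluorescence ratio relative to baseline, converted to per-well B score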
TRPC6 act: mouse TRPC6 channel activators, primary screen, cell-based, HEK293, membrane potential dye. AID 2550, 2010. HEK293-TRPC6 membrane potential dye fluorescence; active compounds read high. B-score at 10 µM. hit rate 0.13% among 310,000;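 active = B-score of the integrated fluorescence ratio above library mean plus 3 SD, and starting fluorescence ratio within library mean plus 5 SD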;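 also: higher score means more depolarization so channel activation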
TRPC4 PAM: positive allosteric modulators of TRPC4, primary screen, cell-based, mouse TRPC4beta, HEK293 mu-opioid, Fluo-4 calcium | Short transient receptor potential channel 4 (Mus musculus), Q9QUQ5 | DAMGO EC20, Fluo-4 Ca2+ flux; active compounds read high | B-score at 10 µM | hit rate 0.42% among 310,000 | AID 2227, 2009;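 active = B-score of calcium response area above 5 SD of library B-scores, with initial fluorescence ratio within 5 SD of library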
TRPC4 act: activators of mouse TRPC4 channel, primary screen, Fluo4 calcium, HEK293 TRPC4beta/mu-opioid cells. Short transient receptor potential channel 4 (Mus musculus), Q9QUQ5. Fluo4 calcium fluorescence; active compounds read high. B-score at 10 µM. hit rate 0.49% among 310,000;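 active = B-score above 5 SD of library B-scores, and initial fluorescence ratio not above library mean plus 5 SD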;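 also: positive B-score marks a calcium rise read as TRPC4 activation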
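Material: TRPC4beta and mu-opioid receptor HEK293 stable cells | Incubation: 45 min room-temperature Fluo4 loading, 110 s read | Detection: Kinetic Fluo4 calcium fluorescence | Measure: Integrated baseline-normalised fluorescence ratio, converted to per-well B score | Benchmarks: Low control buffer alone, high control maximal DAMGO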
TRPC6 inh: mouse TRPC6 channel inhibitors, primary screen, cell-based, HEK293, membrane potential dye. Short transient receptor potential channel 6 (Mus musculus), Q61143. ACh-evoked depolarization; active compounds read low. B-score at 10 µM. hit rate 1.1% among 310,000. AID 2553, 2010;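 active = B-score under library mean minus 3 SD, initial fluorescence not abnormally high, positive integrated signal ratio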;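 also: B-score derived from integrated fluorescence ratio over the kinetic read; more negative B-score means stronger inhibition of depolarization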
Hits are given with their value; 0 = inactive; - = no result shown. Only some compounds are listed: those with a hit (about 2.3% of all), similar ones and a draw of the others.

SMILES	TRPC4 block	TRPC6 act	TRPC4 PAM	TRPC4 act	TRPC6 inh
O=C(c1ccc(COc2ccccc2Br)cc1)N1CCCCCC1	0	0	12	0	0
O=C(O)CCC(=O)NN1C(=O)c2ccccc2NC1c1ccc(F)cc1 (stereo not drawn)	0	0	11	0	0
Cc1n[nH]c(C)c1CCCCOc1ccccc1F	-6	0	0	0	0
CC(C)(C)n1nc2c(c1NC(=O)c1ccc(Cl)c([N+](=O)[O-])c1)CS(=O)(=O)C2	0	0	0	0	0
Cc1n[nH]c(C)c1CCCCOc1ccccc1	-7	0	0	0	0
CC(=O)NS(=O)(=O)c1ccc(NC(=O)CCC(=O)Oc2ccc(C)cc2)cc1	0	0	11	0	0
CC(=O)[C@H]1[C@@H]2C(=O)N(c3cccc(Cl)c3)C(=O)[C@@H]2[C@H]2c3ccccc3C=CN21	0	0	0	0	0
CN1C(=O)c2ccccc2Sc2ccc(C(=O)O)cc21	0	0	0	0	0
CCCCOc1ccc(C(=O)NCC(=O)NCC(c2ccc(OC)cc2)N2CCCC2)cc1 (stereo not drawn)	0	0	14	0	0
COc1ccc(N2CCN(Cc3nc4ccccc4n3C)CC2)cc1	0	0	0	124	0
CC(C)(Oc1ccc(Cl)cc1)C(=O)NCC(c1cccs1)N1CCOCC1 (stereo not drawn)	0	0	0	0	0
CCOC(=O)c1cnc2ccc(C(=O)OC)cc2c1NCCc1ccc(OC)c(OC)c1	0	0	0	0	0
CC(=O)NC(CC(=O)Nc1nc(C)cs1)c1ccccc1 (stereo not drawn)	0	0	0	0	0
O=C(NC1CCCN(Cc2ccc(Cl)cc2)C1)C1CCC1 (stereo not drawn)	0	0	0	136	0
COC(=O)NC(=S)N1CCOCC1	0	0	0	0	0
CC(NC(=O)c1ccccc1NC(=O)CN1CCc2ccccc2C1)c1ccccc1 (stereo not drawn)	0	0	15	0	0
COc1ccc(CNCCc2ccc([N+](=O)[O-])cc2)c(OC)c1OC	0	0	0	81	0
CCN1CCN(c2ncc(C(=O)Nc3cc(Cl)c(OC)cc3OC)c3ccccc23)CC1	0	0	0	61	0
CCCc1nc2oc3c(NCCN(C)C)ncnc3c2c2c1CCCC2	-6	0	0	0	0
c1ccc(-c2cn(-c3ccccc3)c3[n+]2CCCS3)cc1	0	0	0	0	0
CN(C)S(=O)(=O)c1cccc(COC(=O)c2cccnc2Cl)c1	0	0	0	0	0
CC1CC(C)CN(CCCNC(=O)CCC(=O)N2CC(C)Oc3ccccc32)C1 (stereo not drawn)	0	0	0	53	0
CC1=CC(C)(C)N(C(=O)CCl)c2cc(C)ccc21	0	0	0	0	0
COc1cc(CNC2CCCC2)cc(Cl)c1OCc1ccc(F)cc1	-7	0	0	0	0
O=C(c1cccc(S(=O)(=O)N2CCCC2)c1)N1CCN(c2ccccc2)CC1	-	0	0	0	0
SMILES	TRPC4 block	TRPC6 act	TRPC4 PAM	TRPC4 act	TRPC6 inh
Cc1ccc(Cl)c(OCCN2CCCC(C)C2)c1 (stereo not drawn)	0	0	34	0	0
O=S(=O)(c1ccc(-n2cnnn2)cc1)N1CCC(N2CCCCC2)CC1	0	0	12	0	0
COC(=O)C1CC(Cl)CN1c1ncc(C(F)(F)F)cc1Cl (stereo not drawn)	0	0	11	0	0
Cc1cccc(CCNC(=O)C2CCC(=O)N(Cc3ccccc3F)C2)n1 (stereo not drawn)	0	0	0	0	0
N#CC1=C(N)SC(C(=O)c2ccccc2)C1c1cccs1 (stereo not drawn)	0	0	0	0	0
COc1cc(NS(=O)(=O)c2ccc(NC(=O)CCC(=O)O)cc2)nc(OC)n1	0	0	10	0	0
CCN(CC)Cc1ccc(OC)c(Cl)c1	0	0	0	0	0
O=C(CSc1nnc(NC(=O)c2ccccc2)s1)NCc1ccco1	0	0	0	0	0
Cc1ccccc1C(=O)Nc1ccnn1C1CCN(Cc2cnn(C(C)C)c2)CC1	0	0	0	0	0
CCC(=O)N1CCN(CCN=CC2=C(O)CC(C)(C)CC2=O)CC1	0	0	0	0	0
CCOC(=O)c1ccc(N=C2C(=S)N(c3ccc(C(=O)OCC)cc3)C(=N)N2/N=C/c2ccccc2)cc1	0	0	17	0	0
Cc1cccc(C(C(=O)NC2CCCCC2)N(Cc2cccnc2)C(=O)c2csnn2)c1 (stereo not drawn)	0	0	0	0	0
Cc1ccc(C)c(S(=O)(=O)N2CCN(C(=O)CCc3nc4ccccc4c(=O)[nH]3)CC2)c1	0	0	0	194	0
COc1cc2c(cc1OC)C(C)N(C(=O)C(NC(=O)c1ccccc1)C(C)C)CC2 (stereo not drawn)	0	0	0	96	0
FC(F)(F)c1cnc(N2CCCN(C(=S)Nc3ccccc3)CC2)c(Cl)c1	0	0	0	159	0
O=C(Cc1cccs1)NCCS(=O)(=O)N1CCN(c2cccc(Cl)c2)CC1	0	0	0	0	0
CC1CCCN(CCCNS(=O)(=O)c2ccc3c(c2)CCN3C(=O)C2CC2)C1 (stereo not drawn)	0	0	0	0	0
CC1(c2ccc(OC(F)F)cc2)NC(=O)N(CC(=O)Nc2ccccc2)C1=O (stereo not drawn)	0	0	0	68	0
CC1(C)CC(=O)C(C=NCCN2CCN(C(=O)CCl)CC2)=C(O)C1	0	0	34	0	0
N=c1n(CCN2CCCCC2)c2ccccc2n1CC(O)c1ccc(Cl)c(Cl)c1 (stereo not drawn)	0	0	0	0	0
O=C(Nc1cccc2ncccc12)c1cccc(Br)c1	0	0	14	0	0
Cc1ccc(-c2cc(C(=O)Nc3nccs3)c3ccccc3n2)o1	-7	0	0	0	0
COc1ccc(CCn2c(=S)[nH]c3cc(C(=O)N4CCOCC4)ccc3c2=O)cc1OC	0	0	20	0	0
CCOC(=O)N1CCN(C(=O)COC(=O)CNC(=O)c2ccc(C)cc2)CC1	0	0	0	0	0
COc1ccc(NC(=O)c2cccs2)cc1C(=O)N1CCN(c2ccccc2)CC1	0	0	0	0	0
CCOC(=O)C1=C(Cc2ccc(C)cc2)C(=O)c2ccccc2C1=O	0	13	0	0	0
COc1ccc(OC)c(Nc2nc(N(C)c3ccccc3)nc(N)c2[N+](=O)[O-])c1	0	0	0	0	0
Cc1cc(C)c(S(=O)(=O)N2CCN(C(=O)c3cccs3)CC2)c(C)c1	0	0	0	0	0

Screening results from PubChem.
